Measurements of several laboratories.
Protocols differ between the studies behind these lines.
CHRM4: Muscarinic acetylcholine receptor M4 (CHRM4, Homo sapiens, UniProt P08173)
DYRK4: Dual specificity tyrosine-phosphorylation-regulated kinase 4 (DYRK4, Homo sapiens, UniProt Q9NR20)
KCNU1: KCNU1 (Homo sapiens, UniProt A8MYU2)
MAOB: Amine oxidase [flavin-containing] B (MAOB, Homo sapiens, UniProt P27338)
CA9: Carbonic anhydrase 9 (CA9, Homo sapiens, UniProt Q16790)
Adora1: Adenosine receptor A1 (Adora1, Rattus norvegicus, UniProt P25099)

SMILES | target | test | system | conditions | inhibition [%]
Oc1cccc(Nc2nc(-c3ccc(F)cc3F)cs2)c1 | CHRM4 | cell-free assay |  | 10 µM | -2.9
Cn1cnc(Br)c1C1=CN(c2ncnc3[nH]cnc23)CCS1 | DYRK4 | enzyme activity, inhibitor, radiometric |  | 2 µM | 72.2
N=c1n(CCN2CCCCC2)c2ccccc2n1CC(O)c1cccc(Br)c1 (centres unmarked) | KCNU1 | ion current, inhibitor, patch clamp | HEK293 | 10 µM | 17
O=C(Nc1ccc(Br)cc1)c1ccccn1 | MAOB | enzyme activity, inhibitor |  | 1 µM, 20 min | 85
CCOC(=O)C1CSc2[nH]c(=O)sc2C1c1cn(-c2ccccc2)nc1-c1ccc(OC)cc1 (centres unmarked) | CA9 | enzyme activity, inhibitor |  | 1 µM | 71.4
Cc1ccc(C(=O)Nc2ccc(S(=O)(=O)O)c3cc(S(=O)(=O)O)cc(S(=O)(=O)O)c23)cc1NC(=O)c1cccc(NC(=O)Nc2cccc(C(=O)Nc3cc(C(=O)Nc4ccc(S(=O)(=O)O)c5cc(S(=O)(=O)O)cc(S(=O)(=O)O)c45)ccc3C)c2)c1 | NAD-dependent protein deacylase sirtuin-5, mitochondrial (SIRT5, Homo sapiens, UniProt Q9NXA8) | enzyme activity, inhibitor |  | 1 mM | > 60
N#CC1CSc2[nH]c(=O)sc2C1c1cn(-c2ccccc2)nc1-c1ccc(Br)cc1 (centres unmarked) | CA9 | enzyme activity, inhibitor |  | 0.1 µM | 60.1
O=C(Nc1ccccc1)c1ccc2c(c1)OCO2 | MAOB | enzyme activity, inhibitor |  | 1 µM, 20 min | 80
CN(C)C1CCN(CC#Cc2nn(C3CCCC3)c3nc(NCc4ccccc4)ncc23)C1 (centres unmarked) | Serine/threonine-protein kinase 26 (STK26, Homo sapiens, UniProt Q9P289) | enzyme activity, inhibitor, FRET |  | 10 µM | 78
CCOc1ccc(C(=O)Nc2ccc([N+](=O)[O-])cc2Cl)cc1OCC | MAOB | enzyme activity, inhibitor |  | 1 µM, 20 min | 34
O=C(c1ccc(Cl)cc1)N(Cc1ccccc1)C1CCCCC1 | Beta-1 adrenergic receptor (ADRB1, Homo sapiens, UniProt P08588) | cell-free assay |  | 10 µM | -27.9
CCN1CCCn2c1nc1c2c(=O)n(C)c(=O)n1C | Adora1 | ligand displacement, radioligand |  | 25 µM, cell membranes | 42
Cc1cc([N+](=O)[O-])ccc1NC(=O)c1cc(Cl)ccc1O | MAOB | enzyme activity, inhibitor |  | 1 µM, 20 min | 5
CC(C)CC(C)N1CCCn2c1nc1c2c(=O)n(C)c(=O)n1C (centres unmarked) | Adora1 | ligand displacement, radioligand |  | 25 µM, cell membranes | 30
O=C1NC(=S)C(=Cc2cn(-c3ccccc3)nc2-c2ccc(Br)cc2)S1 | CA9 | enzyme activity, inhibitor |  | 10 µM | 83.7
CCN(CC)CCNC(=O)C1CCN(c2ccc3nnc(-c4cccc(C)c4)n3n2)CC1 | KCNU1 | ion current, inhibitor, patch clamp | HEK293 | 10 µM | 62

SMILES | target | test | system | conditions | inhibition [%]
CCOC(=O)C1CSc2[nH]c(=O)sc2C1c1cn(-c2ccccc2)nc1-c1ccc(C)cc1 (centres unmarked) | CA9 | enzyme activity, inhibitor |  | 0.1 µM | 35.5
COc1cc(NC(C)=O)c(Cl)cc1C(=O)Nc1nccs1 | CHRM4 | cell-free assay |  | 10 µM | 16.7
O=C(Nc1ccccc1)c1ccc(Cl)cc1 | MAOB | enzyme activity, inhibitor |  | 1 µM, 20 min | 24
Cc1ccc(-c2nn(-c3ccccc3)cc2C2c3sc(=O)[nH]c3SC3C(=O)N(c4ccccc4)C(=O)C32)cc1 (centres unmarked) | CA9 | enzyme activity, inhibitor |  | 10 µM | 77.9
COc1cc(-c2cc(-c3ccc(N4CCNCC4)cc3)cnc2C)cc(OC)c1OC | DYRK4 | enzyme activity, inhibitor |  | 1 µM | 1
CCOC(=O)C1CSc2[nH]c(=O)sc2C1c1cn(-c2ccccc2)nc1-c1ccc(Cl)cc1 (centres unmarked) | CA9 | enzyme activity, inhibitor |  | 10 nM | 12
COc1cc([N+](=O)[O-])ccc1NC(=O)c1ccccc1 | MAOB | enzyme activity, inhibitor |  | 1 µM, 20 min | 14
COc1ccc(C=NNC(=O)Cn2cnc3ccccc32)c(O)c1 | MAOB | enzyme activity, inhibitor, fluorescence |  | 1 µM | 65
O=C(Nc1cc(Cl)cc(Cl)c1)c1cc(Cl)ccc1O | MAOB | enzyme activity, inhibitor |  | 1 µM, 20 min | 0
CCCC(C)N1CCCn2c1nc1c2c(=O)n(C)c(=O)n1C (centres unmarked) | Adora1 | ligand displacement, radioligand |  | 25 µM, cell membranes | 19
CCOC(=O)C1CSc2[nH]c(=O)sc2C1c1cn(-c2ccccc2)nc1-c1ccc(Br)cc1 (centres unmarked) | CA9 | enzyme activity, inhibitor |  | 0.1 µM | 42.2
CNC(=O)c1csc(Nc2cccc(C)n2)n1 | MAOB | enzyme activity, inhibitor, fluorescence |  | 30 µM | 53
C=CN1CCCn2c1nc1c2c(=O)n(C)c(=O)n1C | Adora1 | ligand displacement, radioligand |  | 25 µM, cell membranes | 30
COc1cc(N)ccc1NC(=O)c1ccccc1 | MAOB | enzyme activity, inhibitor |  | 1 µM, 20 min | 1
N#Cc1cc(Cn2c(N3CCCC3)nc3ccccc32)ccc1F | CHRM4 | ligand displacement |  | 10 µM | -6.19
CCCCCC(C)N1CCCn2c1nc1c2c(=O)n(C)c(=O)n1C (centres unmarked) | Adora1 | ligand displacement, radioligand |  | 25 µM, cell membranes | 30
